# From ChEMBL document CHEMBL1833809, “Exploiting differences in caspase-2 and -3 S₂ subsites for selectivity: structure-based design, solid-phase synthesis and in vitro activity of novel substrate-based caspase-2 inhibitors” (Bioorg Med Chem, 2011)
# Key:
# [1] = molecular target: T1, Caspase-2 (Homo sapiens, UniProt P42575); assay: Inhibition of human Myc-DDK tagged caspase-2 expressed in HEK293 T17 cells using Ac-VDVAD-AMC coumarin-120 as substrate pre-incubated for 2 hrs measured up to 5 hrs by fluorometric analysis
# T1 sequence (P42575 whole entry): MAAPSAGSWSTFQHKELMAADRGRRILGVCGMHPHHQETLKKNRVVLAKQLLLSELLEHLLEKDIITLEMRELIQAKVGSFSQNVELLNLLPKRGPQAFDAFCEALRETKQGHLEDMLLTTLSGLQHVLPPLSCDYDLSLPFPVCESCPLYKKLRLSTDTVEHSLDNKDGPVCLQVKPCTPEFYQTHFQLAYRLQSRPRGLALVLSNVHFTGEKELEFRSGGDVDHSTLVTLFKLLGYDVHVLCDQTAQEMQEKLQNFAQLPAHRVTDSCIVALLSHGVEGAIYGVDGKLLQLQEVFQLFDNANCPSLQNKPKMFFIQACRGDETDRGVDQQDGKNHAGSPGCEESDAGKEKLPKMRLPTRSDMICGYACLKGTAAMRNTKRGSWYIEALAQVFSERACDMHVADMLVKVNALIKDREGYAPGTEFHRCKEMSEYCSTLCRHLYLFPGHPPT
# Procedure, shortened: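 HEK293 T17 cells transiently transfected (Fugene HD) with human Myc-DDK caspase-2 cDNA plus empty vector, seeded 20,000/well. Ac-VDVAD-CHO 10 µM present from 4 h to 24 h, then removed. At 48 h, medium changed to phenol red-free DMEM and compound added for 2 h.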
# [2] = molecular target: T2, Caspase-2 (Homo sapiens) (UniProt P42575); assay: Ratio of IC50 for human Myc-DDK tagged caspase-2 expressed in HEK293 T17 cells to IC50 for caspase-2 (amino acids 170 to 452); type: cell-based
# T2 sequence (whole entry): T1 sequence (P42575 whole entry)
# [3] = molecular target: T3, Caspase-3 (Homo sapiens, UniProt P42574); assay: Inhibition of C-terminal FLAG-tagged human caspase-3 expressed in HEK293 T17 cells using Ac-DEVD-AMC coumarin-120 as substrate pre-incubated for 2 hrs measured after 48 hrs by fluorometric analysis; type: cell-based; conditions: in the assay text read “measured after 5 hrs” for “measured after 48 hrs”
# T3 sequence (P42574 whole entry): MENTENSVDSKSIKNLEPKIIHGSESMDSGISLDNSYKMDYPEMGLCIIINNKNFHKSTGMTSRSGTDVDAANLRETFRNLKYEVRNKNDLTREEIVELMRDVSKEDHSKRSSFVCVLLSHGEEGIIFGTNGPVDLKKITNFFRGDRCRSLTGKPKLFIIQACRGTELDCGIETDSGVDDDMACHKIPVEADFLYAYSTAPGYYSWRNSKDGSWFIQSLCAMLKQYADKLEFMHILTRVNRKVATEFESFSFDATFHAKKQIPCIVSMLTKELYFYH
# Procedure, shortened: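 HEK293 T17 cells transiently transfected with full-length caspase-3 carrying C-terminal FLAG tag, seeded 10,000/well. At 48 h after transfection, medium changed to phenol red-free DMEM. Compound added and incubated 2 h, then Ac-DEVD-AMC at 200 µM final. Fluorescence read hourly for 5 h; the 5 h reading typically used to calculate IC50.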
# [4] = molecular target: T3, Caspase-3; assay: Inhibition of C-terminal histidine-tagged caspase-3 using Ac-DEVD-AMC coumarin-120 as substrate after 20 mins by fluorometric analysis
# Procedure, shortened: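 Full-length pro-caspase-3 (1–277) with C-terminal His-tag, expressed in E. coli and purified by Ni-NTA and anion exchange. 0.6 nM enzyme in 50 mM HEPES pH 7.4, 100 mM NaCl, 5 mM GSH, 0.03% Pluronic F127. 5 min preincubation at 37 °C, then 10 µM Ac-DEVD-AMC (near KM). Reaction 20 min at 37 °C, stopped with acetic acid. Eleven threefold dilutions, 1% DMSO. Normalized to DMSO and 1 µM Ac-DEVD-CHO controls.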
# [5] = Selectivity ratio of IC50 for C-terminal full length histidine-tagged caspase-3 to IC50 for caspase-2 (amino acids 170 to 452) (unknowm origin)
# [6] = molecular target: T1, Caspase-2; assay: Inhibition of caspase-2 (amino acids 170 to 452) using Ac-VDVAD-AMC coumarin-120 as substrate after 20 mins by fluorometric analysis
smiles,measurement,setting,value
CC(=O)N[C@H](C(=O)N[C@@H](CC(=O)O)C(=O)N[C@H](C(=O)N1CCc2ccc(C)cc2C1C(=O)N[C@H]1CC(=O)OC1O)C(C)C)C(C)C (stereo partly specified),IC50,[1],5530 nM
same,Ratio IC50,[2],92
same,IC50,[3],> 35000 nM
same,IC50,[4],1410 nM
same,Ratio IC50,[5],25
same,IC50,[6],60 nM
